Reference: ChEMBL document CHEMBL1144664, “Design, synthesis, and SAR of new pyrrole-oxindole progesterone receptor modulators leading to 5-(7-fluoro-3,3-dimethyl-2-oxo-2,3-dihydro-1H-indol-5-yl)-1-methyl-1H-pyrrole-2-carbonitrile (WAY-255348)” (J Med Chem, 2008)
Activity calls are given as the source filed them. The calls are words filed in the database; no cut-off is given here.

Legend:
Progesterone receptor = biological target: T1, Progesterone receptor (Homo sapiens, UniProt P06401); assay: Displacement of [3H]R5020 from human PR in human T47D cells by whole cell assay; type: cell-based
T1 sequence (P06401 whole entry): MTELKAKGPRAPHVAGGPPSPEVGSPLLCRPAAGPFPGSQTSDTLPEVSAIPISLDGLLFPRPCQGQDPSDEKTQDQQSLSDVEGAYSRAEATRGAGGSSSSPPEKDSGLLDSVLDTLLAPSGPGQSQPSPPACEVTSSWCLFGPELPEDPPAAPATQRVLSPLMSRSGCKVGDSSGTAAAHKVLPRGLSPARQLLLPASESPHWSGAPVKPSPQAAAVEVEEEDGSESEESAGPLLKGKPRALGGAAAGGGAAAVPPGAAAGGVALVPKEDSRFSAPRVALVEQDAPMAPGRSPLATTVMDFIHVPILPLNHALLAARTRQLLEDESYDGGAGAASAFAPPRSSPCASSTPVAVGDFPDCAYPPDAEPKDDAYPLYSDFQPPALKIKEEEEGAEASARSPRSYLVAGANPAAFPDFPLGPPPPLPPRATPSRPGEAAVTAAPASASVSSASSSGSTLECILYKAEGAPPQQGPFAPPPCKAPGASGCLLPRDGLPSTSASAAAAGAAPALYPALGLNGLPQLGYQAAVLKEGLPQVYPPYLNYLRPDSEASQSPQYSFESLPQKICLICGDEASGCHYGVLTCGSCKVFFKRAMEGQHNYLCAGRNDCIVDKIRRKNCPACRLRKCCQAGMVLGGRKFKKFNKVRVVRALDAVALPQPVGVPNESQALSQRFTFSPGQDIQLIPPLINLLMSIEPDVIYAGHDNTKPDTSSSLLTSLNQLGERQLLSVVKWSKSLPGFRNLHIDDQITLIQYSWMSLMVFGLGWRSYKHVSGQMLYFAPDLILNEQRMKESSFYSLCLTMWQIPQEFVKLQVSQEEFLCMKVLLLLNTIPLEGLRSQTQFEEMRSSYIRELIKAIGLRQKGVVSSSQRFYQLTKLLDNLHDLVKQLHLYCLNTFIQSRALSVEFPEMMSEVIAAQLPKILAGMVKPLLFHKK

[1] = Stability in rat liver microsome assessed as half life; type: ADME; conditions: liver microsomes
Method in brief: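 Female rat, cynomolgus monkey and human liver microsome stability; half-life (min) reported.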

[2] = Drug level in cynomolgus monkey at […], iv; type: ADME, organism-based, Macaca fascicularis; set-up: dose 0.25 mg/kg, route intravenous; conditions: in vivo
[3] = Half life in cynomolgus monkey at 1 mg/kg, iv; type: ADME, organism-based, Macaca fascicularis; set-up: dose 1 mg/kg, route intravenous; conditions: in vivo
[4] = biological target: T2, Mineralocorticoid receptor (Homo sapiens, UniProt P08235); assay: Antagonist activity at human MR ligand binding domain expressed in african green monkey COS7 cells in presence of aldosterone by Gal4 hybrid assay; type: cell-based, COS-7
T2 sequence (P08235 whole entry): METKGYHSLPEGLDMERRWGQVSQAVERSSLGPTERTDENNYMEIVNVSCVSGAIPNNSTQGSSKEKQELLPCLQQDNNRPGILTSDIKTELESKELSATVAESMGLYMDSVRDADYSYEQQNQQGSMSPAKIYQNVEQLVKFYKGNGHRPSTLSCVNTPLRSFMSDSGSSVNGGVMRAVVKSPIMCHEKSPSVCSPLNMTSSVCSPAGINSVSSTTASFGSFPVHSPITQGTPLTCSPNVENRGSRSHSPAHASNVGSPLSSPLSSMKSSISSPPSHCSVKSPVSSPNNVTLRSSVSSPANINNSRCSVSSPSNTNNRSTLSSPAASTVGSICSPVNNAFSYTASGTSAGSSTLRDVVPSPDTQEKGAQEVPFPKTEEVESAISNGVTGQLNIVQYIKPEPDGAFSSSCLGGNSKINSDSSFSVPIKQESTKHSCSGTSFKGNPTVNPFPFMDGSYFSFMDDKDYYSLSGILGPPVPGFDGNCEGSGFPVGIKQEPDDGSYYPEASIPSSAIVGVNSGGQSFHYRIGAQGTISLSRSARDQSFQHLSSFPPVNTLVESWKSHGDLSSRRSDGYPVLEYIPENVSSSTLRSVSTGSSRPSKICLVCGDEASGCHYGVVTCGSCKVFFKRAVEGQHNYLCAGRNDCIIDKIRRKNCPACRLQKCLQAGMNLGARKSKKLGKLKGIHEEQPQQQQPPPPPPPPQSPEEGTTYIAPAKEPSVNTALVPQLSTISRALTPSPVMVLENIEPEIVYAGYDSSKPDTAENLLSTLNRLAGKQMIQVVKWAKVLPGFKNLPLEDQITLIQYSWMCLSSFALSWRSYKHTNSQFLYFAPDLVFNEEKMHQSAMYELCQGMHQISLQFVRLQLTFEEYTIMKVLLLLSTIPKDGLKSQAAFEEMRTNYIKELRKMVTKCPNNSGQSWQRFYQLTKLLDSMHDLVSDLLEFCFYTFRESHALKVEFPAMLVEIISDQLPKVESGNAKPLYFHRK
Method in brief: (§1)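 Gal4-steroid receptor LBD fusion plasmid plus GAL4_UAS (5 copies, E1b TATA)-luciferase reporter, 50 ng/well each, transfected 16 h into COS-7 cells grown in phenol red-free DMEM with 10% charcoal/dextran-treated FBS. Compound treatment 20 h, then luciferase read-out. Antagonist mode uses 3 nM aldosterone (hMR) or 5 nM 17β-estradiol (hER). Values are the average of at least duplicate determinations.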

[5] = biological target: T3, Estrogen receptor (Homo sapiens) (UniProt P03372); assay: Antagonist activity at human ER ligand binding domain expressed in african green monkey COS7 cells in presence of 17-beta-estradiol by Gal4 hybrid assay; type: cell-based; conditions: COS-7; method in brief: as §1
T3 sequence (whole entry): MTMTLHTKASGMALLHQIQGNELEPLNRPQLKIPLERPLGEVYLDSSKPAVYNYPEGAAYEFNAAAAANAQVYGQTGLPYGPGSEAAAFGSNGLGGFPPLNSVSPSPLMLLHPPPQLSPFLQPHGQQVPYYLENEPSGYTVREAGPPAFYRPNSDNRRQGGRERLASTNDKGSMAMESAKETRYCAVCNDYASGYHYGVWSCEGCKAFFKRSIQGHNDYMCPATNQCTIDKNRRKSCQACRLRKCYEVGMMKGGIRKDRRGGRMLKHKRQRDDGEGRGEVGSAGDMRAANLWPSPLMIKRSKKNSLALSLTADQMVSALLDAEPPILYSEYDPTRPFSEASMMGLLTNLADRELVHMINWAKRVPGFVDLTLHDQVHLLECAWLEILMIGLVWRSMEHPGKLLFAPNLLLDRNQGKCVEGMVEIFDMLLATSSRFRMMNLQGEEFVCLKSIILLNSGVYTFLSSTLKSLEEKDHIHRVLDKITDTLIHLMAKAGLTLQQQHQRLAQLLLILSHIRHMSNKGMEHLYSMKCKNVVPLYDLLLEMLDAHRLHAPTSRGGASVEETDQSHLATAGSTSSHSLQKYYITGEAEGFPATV

[6] = Plasma clearance in Sprague-Dawley rat at 0.5 mg/kg, iv; type: ADME, organism-based; set-up: dose 0.5 mg/kg, route intravenous
Method in brief: (§2)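 Female Sprague–Dawley rats dosed as 1-in-4 cassette or discrete studies. iv in DMSO/PEG200 20:80; po in aqueous 2% Tween 80/0.5% methyl cellulose. Parameters reported: C0, Cmax, t1/2, plasma clearance, Vss, AUC0-inf and %F.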

[7] = Half life in Sprague-Dawley rat at 1 mg/kg, iv; type: ADME, organism-based; set-up: dose 1 mg/kg, route intravenous; conditions: in vivo; method in brief: as §2

Cn1c(C#N)ccc1-c1cc(F)c2c(c1)C(C)(C)C(=O)N2
IC50 (Progesterone receptor): 4.1 nM
half-life [1]: 0.433 h
C0 [2]: 178 ng/mL
half-life [3]: 7.8 h
IC50 [4]: 3700 nM
Activity [5]: inactive
clearance [6]: 4 mL/min/kg
half-life [7]: 9.4 h
